High-throughput results deposited in PubChem by Broad Institute.
An excerpt weighted towards active compounds, which were near 5.9% of everything screened.
T cruzi growth-1 = T. cruzi intracellular proliferation inhibitors, primary screen, cell-based, beta-gal Tulahuen parasites, NIH3T3 host, luminescence. inhibition, % at 8.34 µM. T. cruzi beta-gal in NIH3T3, GalScreen luminescence, 90 h. AID 624255, 2012. 77,000 compounds, 5.9% hits;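 active means mean inhibition above about 93%, with at least 55% of replicates each passing it, limit read from the data, passing the limit was not always enough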
Pf Dd2 growth = P. falciparum Dd2 growth inhibitors, primary screen, SYBR Green fluorescence, single dose replicates | 72 h; hits give low values | activity change, % at 10 µM | 94,000 compounds, 2.3% hits | AID 1159554, 2015; in the data active means activity change below about -80%
IDH1 R132H inh = inhibitors of IDH1 R132H reductase, primary screen, biochemical, plate reader, single point; diaphorase/resazurin fluorescence, 60 min; AID 624101, 2012; 70,000 compounds, 0.18% hits; inhibition, % at 10 µM; Isocitrate dehydrogenase [NADP] cytoplasmic (Homo sapiens), O75874; in the data active means inhibition above about 34%
Target sequence (O75874 whole entry R132H): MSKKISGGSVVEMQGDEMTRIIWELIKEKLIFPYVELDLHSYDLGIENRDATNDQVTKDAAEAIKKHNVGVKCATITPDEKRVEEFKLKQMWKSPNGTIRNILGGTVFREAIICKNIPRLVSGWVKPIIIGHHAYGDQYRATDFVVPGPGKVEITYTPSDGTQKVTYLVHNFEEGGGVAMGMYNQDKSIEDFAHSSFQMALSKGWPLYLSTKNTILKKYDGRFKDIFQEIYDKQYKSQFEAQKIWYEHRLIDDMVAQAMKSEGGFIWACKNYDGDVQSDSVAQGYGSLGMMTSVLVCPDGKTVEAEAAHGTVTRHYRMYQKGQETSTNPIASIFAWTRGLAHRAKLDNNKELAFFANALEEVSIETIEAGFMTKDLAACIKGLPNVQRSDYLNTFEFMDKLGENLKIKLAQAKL
GASC1 inh = inhibitors of GASC-1 (KDM4C) histone demethylase, primary screen, biochemical, single concentration HTS; GST-KDM4C 2-372, H3K9me3 peptide, LANCE TR-FRET; inhibition, % at 12.5 µM; 96,000 compounds, 0.15% hits; AID 720574, 2013;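 active means mean replicate inhibition above about 25%, with at least 55% of replicates also reaching it, limit read from the data, passing the limit was not always enough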
Target sequence (Q9H3R0 2-372 limits assumed): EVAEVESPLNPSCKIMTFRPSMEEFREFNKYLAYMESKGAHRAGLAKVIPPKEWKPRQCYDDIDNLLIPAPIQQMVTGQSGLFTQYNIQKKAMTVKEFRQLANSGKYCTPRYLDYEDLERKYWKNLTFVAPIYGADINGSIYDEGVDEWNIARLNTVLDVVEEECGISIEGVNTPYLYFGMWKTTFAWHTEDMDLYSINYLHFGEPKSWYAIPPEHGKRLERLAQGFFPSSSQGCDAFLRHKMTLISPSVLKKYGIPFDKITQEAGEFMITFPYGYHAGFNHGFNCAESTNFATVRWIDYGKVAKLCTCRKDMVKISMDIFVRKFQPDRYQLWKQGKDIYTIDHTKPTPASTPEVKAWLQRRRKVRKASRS
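System: N-terminal GST-fused human GASC-1 (KDM4C) fragment, residues 2-372; amount: enzyme final amount 10 nM; incubation: reaction 30 min RT, detection step 1 h RT; medium: HEPES buffer, pH 7.5, plus ascorbate; technique: LANCE TR-FRET, Eu antibody, ULight-streptavidin, EDTA, ex 340 nm, em 618/671 nm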
T cruzi growth-2 = T. cruzi intracellular proliferation inhibitors, confirmation, cell-based, NIH3T3 host, beta-gal parasite, luminescence, cherry-pick | shares compounds with T cruzi growth-1 | T. cruzi beta-gal in NIH3T3, GalScreen luminescence, 90 h | inhibition, % at 8.35 µM | 5,600 compounds, 72% hits;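 active means mean replicate inhibition above about 95% and at least 55% of replicates individually reaching it, limit read from the data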
T cruzi growth-3 = inhibitors of intracellular T. cruzi replication, confirmation, NIH3T3 host cells, beta-gal parasites, cherry-pick, set 2 | T. cruzi beta-gal in NIH3T3, GalScreen luminescence, 90 h | inhibition, % at 2.09 µM | shares compounds with T cruzi growth-1 | 5,600 compounds, 21% hits;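 active means mean inhibition above about 95%, with at least 55% of replicates also reaching it, limit read from the data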
3T3 cytotox = cytotoxicity in mouse NIH/3T3 fibroblasts, confirmation, cytotoxicity control for T. cruzi proliferation inhibitor project, cell-based, cherry-pick, single point; AID 651742, 2012; 5,600 compounds, 14% hits; NIH/3T3 viability, CellTiter-Glo ATP luminescence, 90 h; cytotoxicity (signal decrease), % at 8.35 µM; shares compounds with T cruzi growth-1;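 active means mean signal decrease across replicates above about 35% based on untreated-well scatter, with enough replicates individually passing, limit read from the data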
NIH3T3 tox 2 = NIH/3T3 fibroblast cytotoxicity, confirmation, cytotoxicity control, cell-based, cherry-pick, single point, set 2; NIH/3T3 viability, CellTiter-Glo ATP luminescence, 90 h; 5,600 compounds, 56% hits; AID 651744, 2012; inhibition, % at 24.9 µM; shares compounds with T cruzi growth-1;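 active means mean loss of cell viability signal at or above a set limit, and enough replicates individually reaching it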
Large screens that a line does not name were inactive (follow-up assays come after a bar, where shown).

COc1ccc(S(=O)(=O)Nc2ccc3c(c2)C(=O)N([C@H](C)CO)C[C@H](C)[C@H](CN(C)S(C)(=O)=O)OCCCC[C@@H](C)O3)cc1	none
Cc1ccc(S(=O)(=O)Nc2ccc3c(c2)C(=O)N([C@H](C)CO)C[C@H](C)[C@@H](CN(C)S(=O)(=O)c2ccc(F)cc2)OCCCC[C@H](C)O3)cc1	none (no result: T cruzi growth-1, IDH1 R132H inh)
C[C@H](CO)N1C[C@H](C)[C@H](CN(C)Cc2ccc(Cl)c(Cl)c2)Oc2c(NC(=O)Nc3ccc4c(c3)OCO4)cccc2C1=O	T cruzi growth-1 inconclusive (no result: IDH1 R132H inh) | T cruzi growth-2 101 | T cruzi growth-3 inactive | 3T3 cytotox inactive | NIH3T3 tox 2 27
COc1ccc(NC(=O)Nc2ccc3c(c2)C(=O)N([C@H](C)CO)C[C@H](C)[C@@H](CN(C)S(=O)(=O)c2ccccc2)O3)cc1	none (no result: IDH1 R132H inh)
O=C(C[C@H]1CC[C@H]2[C@@H](COC[C@H](O)CN2Cc2cccc(Cl)c2)O1)Nc1nccs1	T cruzi growth-1 133 (no result: IDH1 R132H inh) | T cruzi growth-2 inconclusive | T cruzi growth-3 inactive | 3T3 cytotox inactive | NIH3T3 tox 2 inactive
C[C@@H]1CN([C@H](C)CO)S(=O)(=O)c2ccc(C#CCN(C)C)cc2O[C@H]1CN(C)Cc1ccccn1	T cruzi growth-1 inconclusive | T cruzi growth-2 97.4 | T cruzi growth-3 inactive | 3T3 cytotox inactive | NIH3T3 tox 2 25.6
COc1ccc(S(=O)(=O)Nc2ccc3c(c2)CC(=O)N([C@H](C)CO)C[C@H](C)[C@H](CN(C)S(=O)(=O)c2ccc(Cl)cc2)O3)cc1	none
COc1ccc(S(=O)(=O)Nc2ccc3c(c2)C(=O)N([C@H](C)CO)C[C@H](C)[C@@H](CN(C)C(=O)Nc2cccc4ccccc24)OCCCC[C@H](C)O3)cc1	none (no result: IDH1 R132H inh)
CCN(C[C@H]1N[C@H](CO)[C@H]1c1ccc(C2=CCCC2)cc1)C(=O)c1cccnc1	none (no result: IDH1 R132H inh)
COc1cccc(-c2ccc([C@H]3[C@@H](CO)N4CCCCN(C(=O)NC(C)C)C[C@@H]34)cc2)c1	T cruzi growth-1 104.8 (no result: IDH1 R132H inh) | T cruzi growth-2 101.0 | T cruzi growth-3 inactive | 3T3 cytotox inactive | NIH3T3 tox 2 inactive
O=C(NCC1CC1)[C@@H]1[C@@H](CO)[C@@H]2Cn3c(ccc(-c4cncnc4)c3=O)[C@@H]2N1C(=O)NC1CCCC1	none (no result: Pf Dd2 growth, IDH1 R132H inh)
Cn1cc(CNC(=O)c2cc(-c3ccncc3)nc3ccc(Br)cc23)cn1	none (no result: T cruzi growth-1, Pf Dd2 growth, GASC1 inh)
CNC[C@@H]1Oc2cc(C#CCC3CCCC3)ccc2S(=O)(=O)N([C@@H](C)CO)C[C@@H]1C	T cruzi growth-1 inconclusive | T cruzi growth-2 inactive | T cruzi growth-3 inactive | 3T3 cytotox 51 | NIH3T3 tox 2 106
CCNC(=O)C[C@@H]1CC[C@@H]2[C@H](COC[C@H](O)CN2C(=O)C2CCCC2)O1	none (no result: IDH1 R132H inh)
C/C=C/c1ccc2c(c1)O[C@H](CN(C)C(=O)C1CCC1)[C@@H](C)CN([C@@H](C)CO)S2(=O)=O	none (no result: IDH1 R132H inh)
Cc1cccc(S(=O)(=O)N2CCCCN3[C@H](CO)[C@@H](c4ccc(C#CC(C)C)cc4)[C@@H]3C2)c1	T cruzi growth-1 118 (no result: IDH1 R132H inh) | T cruzi growth-2 101 | T cruzi growth-3 98 | 3T3 cytotox inactive | NIH3T3 tox 2 49
C[C@@H]1CCCCO[C@@H](CN(C)S(=O)(=O)c2cn(C)cn2)[C@@H](C)CN([C@@H](C)CO)C(=O)c2cc(NC(=O)CCC(F)(F)F)ccc2O1	none
O=C(NCCCN1CCOCC1)[C@@H]1[C@@H](CO)[C@@H]2Cn3c(ccc(C4=CCCC4)c3=O)[C@H]1N2	T cruzi growth-1 inconclusive (no result: IDH1 R132H inh) | T cruzi growth-2 inactive | T cruzi growth-3 inactive | 3T3 cytotox inactive | NIH3T3 tox 2 inactive
Cc1noc(C)c1NC(=O)N[C@H]1CC[C@@H](CC(=O)NCCCN(C)C)O[C@@H]1CO	T cruzi growth-1 inconclusive | T cruzi growth-2 inactive | T cruzi growth-3 inactive | 3T3 cytotox inactive | NIH3T3 tox 2 inactive
C[C@H]1CN([C@@H](C)CO)C(=O)c2c(c3ccccc3n2C)-c2ccccc2CO[C@H]1CN(C)S(=O)(=O)c1cn(C)cn1	T cruzi growth-1 101 | T cruzi growth-2 inactive | T cruzi growth-3 inactive | 3T3 cytotox inactive | NIH3T3 tox 2 inactive
N#Cc1cccc(-c2ccc3c(c2)[C@@H]2[C@@H](CCN2Cc2cncnc2)[C@H](CO)N3)c1	T cruzi growth-1 112.0 (no result: IDH1 R132H inh) | T cruzi growth-2 114.7 | T cruzi growth-3 inactive | 3T3 cytotox inactive | NIH3T3 tox 2 39.5
Cc1ccc(S(=O)(=O)N(C)C[C@H]2OCCCC[C@H](C)Oc3ccc(NS(=O)(=O)c4ccc(F)cc4)cc3C(=O)N([C@@H](C)CO)C[C@@H]2C)cc1	T cruzi growth-1 115 (no result: IDH1 R132H inh) | T cruzi growth-2 104 | T cruzi growth-3 inactive | 3T3 cytotox inactive | NIH3T3 tox 2 inactive
COc1ccc(CN2C[C@@H](C)[C@@H](OC)CN(C)C(=O)c3cc(NC(=O)c4nc5ccccc5s4)ccc3OC[C@@H]2C)cc1	none (no result: T cruzi growth-1)
C[C@@H]1CCCCO[C@@H](CN(C)Cc2ccc(C(F)(F)F)cc2)[C@H](C)CN([C@H](C)CO)C(=O)c2cc(N(C)C)ccc2O1	T cruzi growth-1 inconclusive (no result: IDH1 R132H inh) | T cruzi growth-2 104.9 | T cruzi growth-3 inactive | 3T3 cytotox inactive | NIH3T3 tox 2 59.5
C[C@@H]1CN([C@H](C)CO)C(=O)c2cc(NC(=O)C3CCCCC3)ccc2O[C@@H](C)CCCCO[C@@H]1CN(C)C(=O)C1CCCCC1	none (no result: IDH1 R132H inh)
CN(C)CC(=O)N[C@H]1C=C[C@H](CC(=O)O)O[C@H]1CO	none (no result: T cruzi growth-1, IDH1 R132H inh)
O=C(CC1CC1)N1CC[C@H]2[C@H](CO)Nc3ccc(-c4ccc(F)cc4)cc3[C@H]21	T cruzi growth-1 107.1 (no result: IDH1 R132H inh) | T cruzi growth-2 107.7 | T cruzi growth-3 102.9 | 3T3 cytotox inactive | NIH3T3 tox 2 inactive
O=S(=O)(c1ccccc1F)N1CCCCN2[C@H](CO)[C@@H](c3ccc(-c4ccncc4)cc3)[C@H]2C1	none (no result: IDH1 R132H inh)
CC(C)CC#Cc1ccc2c(c1)O[C@@H](CN(C)C(=O)Nc1ccccc1)[C@@H](C)CN([C@H](C)CO)S2(=O)=O	T cruzi growth-1 129.4 | T cruzi growth-2 102.4 | T cruzi growth-3 inactive | 3T3 cytotox inactive | NIH3T3 tox 2 94.8
Cc1noc(C)c1NC(=O)Nc1cccc2c1O[C@H](CN(C)Cc1ccncc1)[C@@H](C)CN([C@@H](C)CO)C2=O	none
C[C@@H]1CN([C@@H](C)CO)S(=O)(=O)c2ccc(C#Cc3ccccc3F)cc2O[C@@H]1CN(C)C(=O)Cc1cccnc1	T cruzi growth-1 inconclusive | T cruzi growth-2 101.9 | T cruzi growth-3 inactive | 3T3 cytotox inactive | NIH3T3 tox 2 69.7
